A value given as a limit tells only on which side of the number the result lay.

Common to all, as to format: functional
Assay [1] deals with Leishmania donovani. Briefly: Percent inhibition on the biosynthesis of RNA of promastigotes of Leishmania donovani at 17.5 uM concentration. The gist of the method: (§1)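 Promastigotes (5 x 10^6 cells/mL) were incubated with or without compound for 4 h, then pulsed for 1 h with a labelled precursor: [methyl-3H]thymidine 2.5 µCi/mL for DNA, [5-3H]uridine 2.5 µCi/mL for RNA, or [4,5-3H]leucine 5 µCi/mL for protein. Cells were washed in cold PBS and fractionated with TCA (cold-soluble pool, hot-soluble nucleic acid, insoluble protein). Protein was measured by Lowry.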

The subject of assay [2] is Leishmania donovani. The assay is described as follows: Percent inhibition on the biosynthesis of DNA of promastigotes of Leishmania donovani at 5.25 uM concentration. A digest of the protocol:
as §1

In assay [3] the test system is Leishmania donovani. The assay is described as follows: Concentration of compound provoking >99% irreversible after removal of drugs from culture medium inhibition on growth of Leishmania donovani promastigotes. A digest of the protocol: (§2)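 Strain LRC L-52 promastigotes were exposed to compound for 3 days at 26 °C in DMEM/RPMI 1640 (HEPES, pH 7.4) with 10% heat-inactivated FCS. Cells were then centrifuged, washed free of drug and resuspended in fresh medium. They were counted by hemacytometer after 3 more days. The value is the concentration giving >99% irreversible growth inhibition.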

Assay [4] deals with Leishmania donovani. Briefly: Percent inhibition on the growth of the promastigotes of Leishmania donovani at 17.5 uM concentration.
In assay [5] the test system is Leishmania donovani. Briefly: Percent inhibition on the biosynthesis of DNA of promastigotes of Leishmania donovani at 17.5 uM concentration. A digest of the protocol:
as §1

Assay [6] deals with Leishmania donovani. The assay is described as follows: Percent inhibition on the biosynthesis of DNA of promastigotes of Leishmania donovani at 3.5 uM concentration. A digest of the protocol: as §1
A short description of assay [7]: Concentration of compound provoking 50% inhibition on growth of Leishmania donovani promastigotes. Conditions: read-out: I50. The gist of the method: (§3)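 L. donovani LRC L-52 promastigotes were grown at 26 °C in 45% DMEM plus 45% RPMI 1640 (25 mM HEPES, pH 7.4) with 10% heat-inactivated FCS and antibiotics. Compound was added one day after seeding. Cells were counted by hemacytometer 3 days later, in duplicate flasks at two dilutions each, against untreated cultures. IC50 is the mean of five independent experiments.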

Assay [8] deals with Leishmania donovani. The assay is described as follows: Percent inhibition on the biosynthesis of RNA of promastigotes of Leishmania donovani at 3.5 uM concentration. The gist of the method: as §1
In assay [9] the test system is Leishmania donovani. The assay is described as follows: Percent inhibition on the growth of the promastigotes of Leishmania donovani at 3.5 uM concentration.
Assay [10] relates to Leishmania donovani. The assay is described as follows: Percent inhibition on the biosynthesis of proteins of promastigotes of Leishmania donovani at 3.5 uM concentration. The gist of the method:
as §1

For assay [11], the system named is Leishmania donovani. The assay is described as follows: Percent inhibition on the biosynthesis of proteins of promastigotes of Leishmania donovani at 17.5 uM concentration. The gist of the method:
as §1

Assay [12] relates to Leishmania donovani. Briefly: Percent inhibition on the biosynthesis of proteins of promastigotes of Leishmania donovani at 5.25 uM concentration. A digest of the protocol:
as §1

In assay [13] the test system is Leishmania donovani. Briefly: Percent inhibition on the biosynthesis of RNA of promastigotes of Leishmania donovani at 5.25 uM concentration. A digest of the protocol:
as §1

For assay [14], the system named is Leishmania donovani. The assay is described as follows: Percent inhibition on the growth of the promastigotes of Leishmania donovani at 26.6 uM concentration.
Assay [15] relates to Leishmania donovani. The assay is described as follows: Concentration of compound provoking >99% irreversible after removal of drugs from culture medium inhibition on growth of Leishmania donovani promastigotes multiplication. The gist of the method: as §2
Assay [16] is described as follows: Concentration of compound provoking 50% inhibition on growth of Leishmania donovani promastigotes multiplication. Conditions: read-out: I50. The gist of the method:
as §3

Assay [17] relates to Leishmania donovani. The assay is described as follows: Percent inhibition on the biosynthesis of DNA of promastigotes of Leishmania donovani at 26.6 uM concentration. A digest of the protocol:
as §1

The test system of assay [18] is Leishmania donovani. Briefly: Percent inhibition on the biosynthesis of RNA of promastigotes of Leishmania donovani at 53 uM concentration. The gist of the method:
as §1

Assay [19] deals with Leishmania donovani. The assay is described as follows: Percent inhibition on the growth of the promastigotes of Leishmania donovani at 53 uM concentration.
Assay [20] concerns Leishmania donovani. Briefly: Percent inhibition on the biosynthesis of proteins of promastigotes of Leishmania donovani at 26.6 uM concentration. A digest of the protocol:
as §1

Assay [21] relates to Leishmania donovani. Briefly: Percent inhibition on the biosynthesis of DNA of promastigotes of Leishmania donovani at 53 uM concentration. A digest of the protocol: as §1
The subject of assay [22] is Leishmania donovani. The assay is described as follows: Percent inhibition on the biosynthesis of proteins of promastigotes of Leishmania donovani at 53 uM concentration. The gist of the method:
as §1

Assay [23] concerns Leishmania donovani. Briefly: Percent inhibition on the biosynthesis of RNA of promastigotes of Leishmania donovani at 26.6 uM concentration. A digest of the protocol:
as §1

The subject of assay [24] is Leishmania donovani. Briefly: Percent inhibition on the growth of the promastigotes of Leishmania donovani at 3.7 uM concentration.
Assay [25] has as its system Leishmania donovani. The assay is described as follows: Percent inhibition on the biosynthesis of RNA of promastigotes of Leishmania donovani at 3.7 uM concentration. The gist of the method: as §1
Assay [26] concerns Leishmania donovani. Briefly: Percent inhibition on the biosynthesis of DNA of promastigotes of Leishmania donovani at 3.7 uM concentration. The gist of the method: as §1
For assay [27], the system named is Leishmania donovani. The assay is described as follows: Percent inhibition on the biosynthesis of proteins of promastigotes of Leishmania donovani at 37 uM concentration. A digest of the protocol: as §1
Assay [28] relates to Leishmania donovani. Briefly: Percent inhibition on the growth of the promastigotes of Leishmania donovani at 37 uM concentration.
Assay [29] deals with Leishmania donovani. Briefly: Percent inhibition on the biosynthesis of proteins of promastigotes of Leishmania donovani at 3.7 uM concentration. A digest of the protocol:
as §1

Assay [30] concerns Leishmania donovani. Briefly: Percent inhibition on the biosynthesis of RNA of promastigotes of Leishmania donovani at 37 uM concentration. A digest of the protocol:
as §1

In assay [31] the test system is Leishmania donovani. The assay is described as follows: Percent inhibition on the biosynthesis of DNA of promastigotes of Leishmania donovani at 37 uM concentration. The gist of the method: as §1

For the compound `C/C(=N\N=C(\N)S)c1cc2c3ccccc3nc-2c[nH]1`, the inhibition (in general, the percentage by which the read-out fell short of the control) in the assay with Leishmania donovani [1] was 98.7%; in the assay with Leishmania donovani [2] it was 0.5%; with Leishmania donovani [4] it was 100%; in the assay on Leishmania donovani [5], 99.6%; in the assay on Leishmania donovani [6] it was 0%; in the assay on Leishmania donovani [8], 36%. Besides, the inhibition with Leishmania donovani [9] worked out at 68%; in the assay with Leishmania donovani [10] it was 25%; in the assay on Leishmania donovani [11], 95%; in the assay with Leishmania donovani [12], 36%; with Leishmania donovani [13], 52%. Moreover, the concentration for >99% irreversible growth inhibition with Leishmania donovani [3] was found to be 17.5 µM. The IC50 in assay [7] is 2.5 µM.

For `COC(=O)c1cc2c(cn1)[nH]c1ccccc12` [BETA-CCM], the IC50 in assay [7] was greater than 50 µM.

For `N/C(S)=N/N=C/c1ccccn1`, the inhibition turned out to be 56% in the assay on Leishmania donovani [14]; 90% in the assay with Leishmania donovani [17]; 53% in the assay with Leishmania donovani [18]; 78% in the assay with Leishmania donovani [19]; 20% in the assay with Leishmania donovani [20]; 95% in the assay on Leishmania donovani [21]. The inhibition in the assay on Leishmania donovani [22] was found to be 17%; with Leishmania donovani [23] it was 50%. In the assay with Leishmania donovani [15], this compound registered an Imax of 67 µM. In assay [16], the IC50 came out at 29 µM.

`N/C(S)=N/N=C/c1cc2c3ccccc3nc-2c[nH]1` yielded a concentration for >99% irreversible growth inhibition in the assay on Leishmania donovani [3] of 40 µM. For the same compound, the inhibition amounted to 37% in the assay on Leishmania donovani [24]; 34% in the assay with Leishmania donovani [25]; 89% in the assay on Leishmania donovani [26]; 81% with Leishmania donovani [27]; 90% in the assay on Leishmania donovani [28]; 7% in the assay with Leishmania donovani [29]. The inhibition in the assay on Leishmania donovani [30] turned out to be 96%; in the assay with Leishmania donovani [31], 99.7%. Further, the IC50 in [7] came to 5 µM.

In turn, `N=C(N)c1ccc(OCCCCCOc2ccc(C(=N)N)cc2)cc1` [PENTAMIDINE] showed a concentration for >99% irreversible growth inhibition in the assay with Leishmania donovani [3] of 1.1 µM. Also, the IC50 in assay [7] was 0.56 µM.

Compound `CCOC(=O)c1cc2cc(/C=N/N=C(/N)S)[nH]cc-2n1` showed a concentration for >99% irreversible growth inhibition in the assay on Leishmania donovani [3] greater than 75 µM. Also, the IC50 in [7] was greater than 50 µM.
